The source made the active and inactive calls. The calls are words filed in the database; no cut-off is given here.
How the values were obtained:
[1] = Cardiotoxicity in conscious telemetered Beagle dog assessed as effect on heart rate at 0.5 to 30 mg/kg administered as single iv infusion for 2 hrs measured up to 48 hrs post dose by telemetry; type: toxicity, organism-based, Canis lupus familiaris; conditions: in vivo
Outline: (§1)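 Conscious beagle dogs were given the compound by intravenous infusion. Infusion was set to reach a target plasma concentration 100-fold above the predicted free human Cmax at the therapeutic dose, and cardiovascular parameters were recorded.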

[2] = Cardiotoxicity in conscious telemetered Beagle dog assessed as effect on body temperature at 0.5 to 30 mg/kg administered as single iv infusion for 2 hrs measured up to 48 hrs post dose by telemetry; type: toxicity, organism-based, Canis lupus familiaris; conditions: in vivo; outline: as §1
Bile salt export pump = Bile salt export pump (Homo sapiens, UniProt O95342); assay: Inhibition of recombinant human BSEP expressed in baculovirus infected Sf21 insect cell vesicles assessed as reduction in NBD-taurocholate uptake by fluorescence assay; type: ADME
Bile salt export pump, sequence (O95342 whole entry, the tested form may be a part): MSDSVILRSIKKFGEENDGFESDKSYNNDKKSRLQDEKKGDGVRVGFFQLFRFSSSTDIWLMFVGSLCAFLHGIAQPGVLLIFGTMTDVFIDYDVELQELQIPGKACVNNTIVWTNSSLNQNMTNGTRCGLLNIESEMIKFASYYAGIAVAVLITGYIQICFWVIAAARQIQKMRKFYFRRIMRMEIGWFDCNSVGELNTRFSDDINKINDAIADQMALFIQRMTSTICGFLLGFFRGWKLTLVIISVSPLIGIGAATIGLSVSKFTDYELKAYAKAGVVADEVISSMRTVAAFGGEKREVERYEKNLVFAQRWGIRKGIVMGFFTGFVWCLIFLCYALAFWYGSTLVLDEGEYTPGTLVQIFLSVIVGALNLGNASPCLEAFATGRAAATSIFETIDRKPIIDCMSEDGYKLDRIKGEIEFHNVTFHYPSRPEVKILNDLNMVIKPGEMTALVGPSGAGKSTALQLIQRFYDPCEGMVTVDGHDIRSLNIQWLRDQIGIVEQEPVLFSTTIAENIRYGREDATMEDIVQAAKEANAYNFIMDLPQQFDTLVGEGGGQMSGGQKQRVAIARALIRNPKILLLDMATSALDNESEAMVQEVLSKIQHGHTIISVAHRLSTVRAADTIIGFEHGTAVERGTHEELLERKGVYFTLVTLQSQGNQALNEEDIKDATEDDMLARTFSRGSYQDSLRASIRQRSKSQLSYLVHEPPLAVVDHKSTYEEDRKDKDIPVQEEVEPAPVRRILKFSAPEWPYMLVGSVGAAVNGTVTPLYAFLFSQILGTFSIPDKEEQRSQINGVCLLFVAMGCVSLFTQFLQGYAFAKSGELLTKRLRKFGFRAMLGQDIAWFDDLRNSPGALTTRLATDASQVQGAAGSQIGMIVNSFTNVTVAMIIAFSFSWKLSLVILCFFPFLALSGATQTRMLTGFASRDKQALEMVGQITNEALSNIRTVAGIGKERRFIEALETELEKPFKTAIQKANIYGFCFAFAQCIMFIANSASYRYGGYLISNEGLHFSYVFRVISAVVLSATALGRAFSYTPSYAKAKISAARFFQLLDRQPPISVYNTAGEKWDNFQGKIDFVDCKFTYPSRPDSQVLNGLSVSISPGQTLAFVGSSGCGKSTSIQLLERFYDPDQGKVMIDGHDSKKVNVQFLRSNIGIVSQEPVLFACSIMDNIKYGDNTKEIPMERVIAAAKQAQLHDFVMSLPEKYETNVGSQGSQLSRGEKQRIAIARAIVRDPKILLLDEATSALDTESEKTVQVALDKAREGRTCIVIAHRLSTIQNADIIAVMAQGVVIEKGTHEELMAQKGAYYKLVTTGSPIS

[3] = Cardiotoxicity in conscious telemetered Beagle dog assessed as effect on arterial blood pressure at 0.5 to 30 mg/kg administered as single iv infusion for 2 hrs measured up to 48 hrs post dose by telemetry; type: toxicity, organism-based, Canis lupus familiaris; conditions: in vivo; outline: as §1
[4] = Cardiotoxicity in conscious telemetered Beagle dog; type: toxicity, Canis lupus familiaris
[5] = Cardiotoxicity in conscious telemetered Beagle dog assessed as effect on lead 2 electrocardiogram at 0.5 to 30 mg/kg administered as single iv infusion for 2 hrs measured up to 48 hrs post dose by telemetry; type: toxicity, organism-based, Canis lupus familiaris; conditions: in vivo; outline: as §1
[6] = Cardiotoxicity in dog assessed as effect on histopathological changes measured up to 28 days during compound dosing; type: toxicity, Canis lupus familiaris; conditions: in vivo, 672 h
[7] = Cardiotoxicity in conscious telemetered Beagle dog assessed as effect on left ventricular parameters at 0.5 to 30 mg/kg administered as single iv infusion for 2 hrs measured up to 48 hrs post dose by telemetry; type: toxicity, organism-based, Canis lupus familiaris; conditions: in vivo; outline: as §1
[8] = Cardiotoxicity in dog assessed as effect on cardiac function measured up to 28 days during compound dosing; type: toxicity, Canis lupus familiaris; conditions: in vivo, 672 h
[9] = Cardiotoxicity in rat assessed as effect on cardiac function measured up to 28 days during compound dosing; type: toxicity; conditions: in vivo, 672 h
Cytochrome P450 [10] = assay: Drug metabolism in human hepatocytes assessed as CYP450-mediated phase-2 glucuronidation/oxidation at 4 uM measured after 120 mins by LC-MS/MS analysis; type: ADME, cell-based, Hepatocyte; conditions: 2 h
[11] = Half life in human at 60 to 1200 mg, po administered as single dose; type: ADME, organism-based; conditions: in vivo
[12] = Cardiotoxicity in rat assessed as effect on histopathological changes measured up to 28 days during compound dosing; type: toxicity; conditions: in vivo, 672 h
[13] = molecular target: Prostaglandin G/H synthase 1 (Homo sapiens) (UniProt P23219); assay: Activity at COX1 in human whole blood assessed as effect on […] production by EIA; type: tissue-based
Prostaglandin G/H synthase 1 (Homo sapiens), sequence (P23219 whole entry): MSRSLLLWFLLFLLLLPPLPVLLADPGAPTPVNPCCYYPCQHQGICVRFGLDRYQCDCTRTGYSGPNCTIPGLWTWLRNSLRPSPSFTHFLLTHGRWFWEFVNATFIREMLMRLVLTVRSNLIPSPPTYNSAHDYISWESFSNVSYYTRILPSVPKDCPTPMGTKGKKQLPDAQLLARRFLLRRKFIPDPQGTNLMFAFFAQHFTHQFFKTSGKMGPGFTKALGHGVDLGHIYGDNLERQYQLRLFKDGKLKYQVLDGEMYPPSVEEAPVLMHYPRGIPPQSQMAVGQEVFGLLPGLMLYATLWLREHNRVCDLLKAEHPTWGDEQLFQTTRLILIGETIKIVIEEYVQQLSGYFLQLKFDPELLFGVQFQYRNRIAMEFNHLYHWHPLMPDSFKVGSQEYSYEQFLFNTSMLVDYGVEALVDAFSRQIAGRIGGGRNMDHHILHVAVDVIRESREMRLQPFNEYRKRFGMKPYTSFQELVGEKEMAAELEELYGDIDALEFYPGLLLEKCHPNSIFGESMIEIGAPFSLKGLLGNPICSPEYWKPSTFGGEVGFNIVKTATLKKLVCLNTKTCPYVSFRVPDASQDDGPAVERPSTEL

HepG2 = assay: Cytotoxicity against human HepG2 cells assessed as reduction in ATP depletion in presence of glucose/galactose; type: cell-based
[14] = Half life in Beagle dog at 1 umol/kg, iv; type: ADME, Canis lupus familiaris; conditions: in vivo
[15] = molecular target: T1, Arachidonate 5-lipoxygenase-activating protein (Homo sapiens) (UniProt P20292); assay: Inhibition of FLAP in human whole blood assessed as reduction in calcium ionophore-stimulated LTB4 production preincubated for 4 hrs followed by calcium ionophore stimulation and measured after 20 mins by EIA; type: tissue-based
T1 sequence (whole entry): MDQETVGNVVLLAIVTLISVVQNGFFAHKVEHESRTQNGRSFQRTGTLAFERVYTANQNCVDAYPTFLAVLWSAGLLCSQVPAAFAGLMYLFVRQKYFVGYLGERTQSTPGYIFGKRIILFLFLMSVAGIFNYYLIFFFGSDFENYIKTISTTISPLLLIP
Outline: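 Fresh human whole blood was incubated with compound for 4 h, then stimulated with calcium ionophore, and LTB4 production was measured as the 5-LO pathway read-out. IC50 was also converted to a free value: IC50 × (Fu/100), where Fu = 100 − human plasma protein binding (%).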

Homo sapiens [16] = species on record: Homo sapiens; assay: Selectivity ratio of compound effect on activity at COX2 in human whole blood to IC50 for FLAP in human whole blood
[17] = molecular target: T2, Prostaglandin G/H synthase 2 (Homo sapiens) (UniProt P35354); assay: Activity at COX2 in human whole blood assessed as effect on LPS-induced PGE2 production preincubated for 15 mins followed by LPS-stimulation and measured after overnight incubation by EIA; type: tissue-based
T2 sequence (whole entry): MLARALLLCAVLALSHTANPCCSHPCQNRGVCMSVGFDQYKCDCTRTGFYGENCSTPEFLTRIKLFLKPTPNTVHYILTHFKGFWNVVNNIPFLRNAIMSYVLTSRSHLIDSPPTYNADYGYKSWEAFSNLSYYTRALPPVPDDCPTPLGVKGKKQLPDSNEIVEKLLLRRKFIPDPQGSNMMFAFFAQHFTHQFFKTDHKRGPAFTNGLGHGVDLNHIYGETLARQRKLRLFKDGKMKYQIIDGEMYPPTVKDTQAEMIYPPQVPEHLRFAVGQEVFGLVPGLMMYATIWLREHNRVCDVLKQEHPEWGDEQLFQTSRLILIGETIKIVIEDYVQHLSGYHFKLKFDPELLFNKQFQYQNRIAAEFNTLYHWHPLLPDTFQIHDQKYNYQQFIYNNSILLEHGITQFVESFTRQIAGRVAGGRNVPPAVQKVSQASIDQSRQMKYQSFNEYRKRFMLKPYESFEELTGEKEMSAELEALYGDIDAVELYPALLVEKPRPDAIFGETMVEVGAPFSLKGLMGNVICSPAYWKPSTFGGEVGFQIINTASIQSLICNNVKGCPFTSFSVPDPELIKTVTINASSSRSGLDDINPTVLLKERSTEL

[18] = molecular target: T3, Arachidonate 5-lipoxygenase-activating protein (Homo sapiens, UniProt P20292); assay: Inhibition of [3H]MK0591 binding to human FLAP expressed in […] cell membranes measured after 60 to 80 mins by microbeta scintillation counting method
T3 sequence (P20292 whole entry): T1 sequence (whole entry)

Homo sapiens [19] = species on record: Homo sapiens; assay: Selectivity ratio of compound effect on activity at COX1 in human whole blood to IC50 for FLAP in human whole blood
Cytochrome P450 [20] = assay: Drug metabolism in human hepatocytes assessed as CYP450-mediated oxidation at 4 uM measured after 120 mins by LC-MS/MS analysis; type: ADME, cell-based, Hepatocyte; conditions: 2 h
THP-1 = assay: Cytotoxicity against human THP1 cells assessed as reduction in cell viability measured after 48 hrs by resazurin assay; type: cell-based; conditions: THP-1, 48 h
[21] = Clearance in Beagle dog at 1 umol/kg, iv; type: ADME, Canis lupus familiaris; conditions: in vivo
[22] = Oral bioavailability in rat at 2.8 umol/kg; type: ADME, organism-based; conditions: in vivo
[23] = Clearance in rat at 2 umol/kg, iv; type: ADME; conditions: in vivo
Cytochrome P450 [24] = assay: Drug metabolism in human hepatocytes assessed as CYP450-mediated phase-2 glucuronidation/ketone reduction at 4 uM measured after 120 mins by LC-MS/MS analysis; type: ADME, cell-based, Hepatocyte; conditions: 2 h
[25] = Half life in rat at 2 umol/kg, iv; type: ADME; conditions: in vivo

## Cc1cc(-c2ccc(C(=O)[C@@H]3CCCC[C@H]3C(=O)Nc3cnn4c3C(=O)NCC4)cc2)[nH]n1
[1]
  Activity: Non-Toxic
[2]
  Activity: Non-Toxic
Bile salt export pump
  IC50: 74 to 340 µM
[3]
  Activity: Non-Toxic
[4]
  Activity: Non-Toxic
[5]
  Activity: Non-Toxic
[6]
  Activity: Non-Toxic
[7]
  Activity: Non-Toxic
[8]
  Activity: Non-Toxic
[9]
  Activity: Non-Toxic
Cytochrome P450 [10]
  Drug metabolism: Metabolite_Detected
[11]
  half-life: 720 min
[12]
  Activity: Non-Toxic

## Cc1cc(-c2ccc(C(=O)[C@@H]3CCCC[C@H]3C(=O)Nc3cnn(C)c3C(=O)NOC(C)(C)C)cc2)[nH]n1
[13]
  Activity: inactive
HepG2
  IC50: > 250 µM
[14]
  half-life: 420 min
[15]
  fIC50: 1.6 nM
Homo sapiens [16]
  Selectivity ratio: > 100
[17]
  Activity: inactive
[18]
  IC50: 5.8 nM
Homo sapiens [19]
  Selectivity ratio: > 100
Cytochrome P450 [20]
  Drug metabolism: Metabolite_Detected
THP-1
  IC50: > 250 µM
[21]
  clearance: 2 mL/min/kg

## Cc1cc(-c2ccc(C(=O)[C@@H]3CCCC[C@H]3C(=O)Nc3cnn(C)c3S(N)(=O)=O)cc2)[nH]n1
[22]
  bioavailability: 14%
[23]
  clearance: 10 mL/min/kg
Cytochrome P450 [24]
  Drug metabolism: Metabolite_Detected
[25]
  half-life: 174 min
